Experiments:
[1] = tested on: splenocytes of HHDII/DR1 mice (T-cell IFNγ response); experiment: IFNγ ELISpot on splenocytes of peptide-immunized HLA-A2 transgenic; type: in vivo, mouse; conditions: for IFNγ response after immunization with wt peptide: HHDII/DR1 mice, tested against wt or Hcit peptides (figure 2B); for Modification specificity of IFNγ response (Hcit versus wt peptide): HHDII/DR1 and HHDII mice immunized with long Hcit peptide (figure 2A); for Effect of CD4 or CD8 blocking antibody on IFNγ response, ex vivo: HHDII/DR1 mice immunized with long Hcit peptide, 20 µg/mL anti-CD4 or anti-CD8 (figure 1C)
Outline: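 HHDII/DR1 or HHDII mice get 25 µg peptide s.c. (stock 1 mg/mL in 20% DMSO/PBS) with 5 µg each CpG ODN 1826 and monophosphoryl lipid A in PBS on days 1, 8 and 15. Spleens taken day 21. 5×10^5 splenocytes/well in quadruplicate are restimulated with peptide for 40 h at 37°C, 5% CO2. IFNγ spots are counted automatically and reported as mean spots/million splenocytes per mouse; n=3 per group.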

HLA-A2 on T2 cells = experiment: T2 binding assay; type: cell-based, human; conditions: different peptide concentrations; three independent experiments (figure 3C,D)
Outline: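 T2 cells (2×10^6/mL) are incubated overnight at 37°C with peptide (dilutions prepared at 400, 40 and 4 µg/mL before mixing) and recombinant human β2-microglobulin (prepared at 800 ng/mL). Brefeldin A is added for 1 h before anti-HLA-A2 FITC staining and flow cytometry. Binding is taken as median fluorescence intensity; three independent experiments, two-way ANOVA.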

B16 HHDII melanoma cells = experiment: In vivo antitumor study, B16 HHDII tumor in HHDII mice; conditions: aggressive mouse B16 melanoma model, peptide vaccination
Outline: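 HHDII mice receive 5×10^4 B16 HHDII cells s.c. on day 1, then peptide plus CpG/MPLA adjuvant on days 4, 8 and 11. In depletion arms, anti-CD4 (GK1.5) or anti-CD8 (2.43) is given i.p., 500 µg day 4 and 300 µg days 8 and 11. Tumours are checked twice weekly, with euthanasia near 15 mm diameter; n=5–10 per group.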

With VLAAVY-Hcit-AL [Aldo 209-217Hcit] the “IFNγ response to short peptide in mice immunized with the long Hcit peptide” value ([1]; HHDII/DR1 mice immunized with Aldo 204-219Hcit or Cyk8 112-132Hcit (figure 2C)) was “strong responses”, the “HLA-A2 binding affinity of Hcit peptide compared with corresponding wt peptide” value (HLA-A2 on T2 cells) was “higher binding affinity” and the survival (B16 HHDII melanoma cells) was “at least 50%”.

With “Cyk8 112–132wt: wild type (native) long cytokeratin 8 peptide (LEQQNKMLETKWSLLQQQKTA; UniProt P05787 112-132, looked up, fragment)” the “IFNγ response after immunization with wt peptide” value [1] was “failed to stimulate detectable IFNγ immune responses”.

With “LEQQN-Hcit-MLET- Hcit-WSLLQQQ- Hcit-T [Cyk8 112-132Hcit]” the “Modification specificity of IFNγ response (Hcit versus wt peptide)” value [1] was “strong modification specific responses” and the “Effect of CD4 or CD8 blocking antibody on IFNγ response, ex vivo” value [1] was “either anti-CD8 or anti-CD4 antibody significantly reduced the immune response”.

In the case of “YVTE-Hcit-VLAAVY-Hcit-ALSD [Aldo 204-219Hcit]”, the “Modification specificity of IFNγ response (Hcit versus wt peptide)” value [1] was “strong modification specific responses” and the “Effect of CD4 or CD8 blocking antibody on IFNγ response, ex vivo” value [1] was “not affected by either of the blocking antibody”.

With “Aldo 204–219wt: wild type (native) long aldolase A peptide (YVTEKVLAAVYKALSD; UniProt P04075 204-219, looked up, fragment)” the “IFNγ response after immunization with wt peptide” value [1] was “failed to stimulate detectable IFNγ immune responses”.
